Activity calls are given as the source filed them. The rule behind the calls is not given here.
Assays:
Plasmodium falciparum [1] = assay: Antiplasmodial activity against chloroquine resistant ring stage Plasmodium falciparum INDO infected in human erythrocytes assessed as reduction in parasitemia at 1.79 uM incubated for 12 hrs by time-kill kinetics based FACS analysis relative to control; type: functional, Erythrocyte; parameters: scale not given: the % may be the effect or the level left
Method in brief: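 PfINDO rings were exposed to 2.25 or 1.79 μM, with compound washed out by centrifugation at 12, 24, 36, 48 or 57 h. Cultures were then grown drug-free to a total of 96 h. Parasitemia at the end of the second cycle was counted by FACS on 10^5 cells.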

Plasmodium falciparum [2] = assay: Antagonistic antiplasmodial activity against multidrug-resistant Plasmodium falciparum Cam3.1R539T infected in human erythrocytes at 8 times IC50 concentration incubated for 72 hrs in presence of mefloquine by SYBR green I staining based fluorescence assay; type: functional, organism-based; conditions: Erythrocyte
Method in brief: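 P. falciparum Cam3.1R539T in O+ human erythrocytes, 1% parasitemia, 2% haematocrit. 8× IC50 stocks of test compound and standard drug were mixed at molar ratios 4:1, 3:2, 2:3 and 1:4, then serially diluted two-fold. Plates were incubated 72 h at 37 °C and read by SYBR Green I lysis. Controls were 0.4% DMSO (100% growth) and 4 μM chloroquine (0% growth). ΣFIC = FICA + FICB; <1 synergistic, 1.0–2.0 additive, >2.0 antagonistic.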

Plasmodium falciparum [3] = assay: Antiplasmodial activity against chloroquine resistant segmental schizont stage Plasmodium falciparum INDO infected in human erythrocytes assessed inhibition of rupture at 5.62 uM preincubated with compound for 8 hrs followed by media replacement without compound and measured after 48 hrs by SYBR Green staining based FACS analysis; type: functional, organism-based; conditions: Erythrocyte

Compound	Activity (Plasmodium falciparum [1]) [%]	Activity (Plasmodium falciparum [2])	Activity (Plasmodium falciparum [3])
O=C(Cn1nnc(-c2cccc([N+](=O)[O-])c2)n1)N1CCN(c2ccnc3cc(Cl)ccc23)CC1	~22	Active	–
Clc1ccc2c(N3CCN(CCCn4nnc(-c5ccc(Br)cc5)n4)CC3)ccnc2c1	–	–	Active
